Results reported in ChEMBL document CHEMBL3525987, “Assessment of exposure of metabolites in preclinical species and humans at steady state from the single-dose radiolabeled absorption, distribution, metabolism, and excretion studies: a case study” (Drug Metab Dispos, 2012).

Assays:
Homo sapiens = test: AUC(0 to t) as total radioactivity in human plasma at 100 mg, po administered as single dose by LC-MS/MS analysis; format: ADME, organism-based; parameters: dosed compound name [14C]lixivaptan; conditions: in vivo
Method in brief: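 Fasted healthy males took one oral 100 mg (200 µCi) [14C]lixivaptan dose. Plasma was drawn from predose to 144 h. Total radioactivity was measured by LSC and converted to ng-equiv/ml via the dose specific activity; lixivaptan by validated LC-MS/MS. Noncompartmental analysis: Cmax observed; kel by log-linear regression; AUC0-t by linear trapezoid; extrapolation as Cest/kel.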

[1] = Drug recovery in bile of bile duct-cannulated female Sprague-Dawley rat at 10 mg/kg, po administered as single dose via gavage measured 0 to 48 hrs by liquid scintillation counting; format: ADME, organism-based; parameters: dose 10 mg/kg, dosed compound name [14C]lixivaptan, route oral; conditions: in vivo
Method in brief: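 Bile-duct cannulated SD rats (n=5) got single gavage of [14C]drug 10 mg/kg as pluronic F68/water suspension. Bile collected on wet ice at 0-4, 4-8, 8-24, 24-48 h; drinking water supplemented with bile salts and electrolytes. Duplicate aliquots counted by liquid scintillation; expressed as % of dose.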

Molecule `Cc1ccc(F)cc1[14C](=O)Nc1ccc(C(=O)N2Cc3cccn3Cc3ccccc32)c(Cl)c1` has an AUCt (Homo sapiens) of 24700 ng.Eq.hr/ml and a Radiolabel recovery [1] of 70.5%.
